Reference: ChEMBL document CHEMBL4033795, “Design, Synthesis, and Structure-Activity Relationship Study of 2-Oxo-3,4-dihydropyrimido[4,5- d]pyrimidines as New Colony Stimulating Factor 1 Receptor (CSF1R) Kinase Inhibitors” (J Med Chem, 2018)

Assays:
[1] = AUC (0 to infinity) in Sprague-Dawley rat at 5 mg/kg, iv measured up to 72 hrs by LC/MS analysis; assay type: ADME, organism-based; parameters: dose 5 mg/kg, time infinity, route intravenous; details: in vivo
Procedure, shortened: (§1)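 Male Sprague-Dawley rats, 4–6 weeks old, acclimatised 1 week, were dosed iv at 5 mg/kg or by oral gavage at 25 mg/kg. Vehicle was 2% DMSO, 4% EtOH, 4% castor oil, 90% H2O. Blood was drawn by orbital sinus puncture from 2 min to 72 h into heparinized tubes. Plasma was assayed by LC/MS with propranolol as internal standard. Three animals per group.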

Rattus norvegicus [2] = assay: Apparent clearance in Sprague-Dawley rat at 25 mg/kg administered via oral gavage measured up to 72 hrs by LC/MS analysis; assay type: ADME, organism-based; details: in vivo, iv, 5 mg/kg, in the assay text read “5 mg/kg administered intravenously” for “25 mg/kg administered via oral gavage”; procedure, shortened: as §1
Rattus norvegicus [3] = assay: AUC (0 to infinity) in Sprague-Dawley rat at 25 mg/kg administered via oral gavage measured up to 72 hrs by LC/MS analysis; assay type: ADME, organism-based; parameters: dose 25 mg/kg, route oral, time infinity; details: in vivo; procedure, shortened: as §1
[4] = Half life in Sprague-Dawley rat at 25 mg/kg administered via oral gavage measured up to 72 hrs by LC/MS analysis; assay type: ADME, organism-based; details: in vivo; procedure, shortened: as §1
[5] = biological target: Macrophage colony-stimulating factor 1 receptor (Homo sapiens, UniProt P07333); assay: Inhibition of recombinant human His-tagged CSF1R cytoplasmic domain (538 to 910 residues) expressed in baculovirus using tyr4 peptide as substrate after 1 hr by FRET-based Z'-Lyte assay
Sequence of Macrophage colony-stimulating factor 1 receptor (P07333 whole entry, the tested form may be a part): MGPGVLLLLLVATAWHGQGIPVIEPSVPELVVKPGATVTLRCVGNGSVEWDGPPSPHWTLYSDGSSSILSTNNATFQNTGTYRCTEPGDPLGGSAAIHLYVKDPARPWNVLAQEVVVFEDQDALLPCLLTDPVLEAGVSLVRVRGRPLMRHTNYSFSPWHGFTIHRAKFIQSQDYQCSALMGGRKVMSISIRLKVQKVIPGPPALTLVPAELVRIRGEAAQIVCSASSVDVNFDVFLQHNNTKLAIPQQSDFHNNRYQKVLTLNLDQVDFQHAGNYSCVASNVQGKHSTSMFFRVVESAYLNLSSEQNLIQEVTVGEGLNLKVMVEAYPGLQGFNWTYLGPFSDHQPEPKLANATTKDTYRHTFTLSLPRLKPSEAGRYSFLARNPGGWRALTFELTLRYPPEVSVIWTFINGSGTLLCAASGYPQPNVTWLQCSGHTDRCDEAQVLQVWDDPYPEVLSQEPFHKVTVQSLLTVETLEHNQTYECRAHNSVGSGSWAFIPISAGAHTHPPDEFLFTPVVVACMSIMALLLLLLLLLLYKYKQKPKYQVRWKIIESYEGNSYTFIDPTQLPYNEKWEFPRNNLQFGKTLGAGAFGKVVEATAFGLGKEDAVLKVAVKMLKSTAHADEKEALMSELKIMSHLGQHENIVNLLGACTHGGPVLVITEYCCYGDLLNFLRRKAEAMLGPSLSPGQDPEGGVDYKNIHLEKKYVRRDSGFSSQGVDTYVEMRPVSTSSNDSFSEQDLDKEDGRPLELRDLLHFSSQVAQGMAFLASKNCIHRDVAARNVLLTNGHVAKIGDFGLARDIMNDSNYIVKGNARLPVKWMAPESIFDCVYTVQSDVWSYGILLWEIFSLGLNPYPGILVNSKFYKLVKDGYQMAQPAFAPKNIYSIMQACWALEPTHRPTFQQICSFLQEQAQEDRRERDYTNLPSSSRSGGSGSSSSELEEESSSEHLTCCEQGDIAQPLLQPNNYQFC
Procedure, shortened: (§2)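 Z′-Lyte FRET assay with CSF1R or EGFR and 2 μM Tyr4 peptide substrate in 1× kinase buffer. ATP was supplied as a 100 μM solution, a stock and not the final concentration. Compounds were 3-fold serially diluted in DMSO. Reaction ran 1 h at room temperature, followed by 1 h development and a stop reagent. Phospho-peptide, no-ATP and DMSO controls were included. IC50 by curve fitting; mean of at least three independent experiments.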

[6] = Cmax in Sprague-Dawley rat at 25 mg/kg administered via oral gavage measured up to 72 hrs by LC/MS analysis; assay type: ADME, organism-based; parameters: dose 25 mg/kg, route oral; details: in vivo; procedure, shortened: as §1
[7] = Oral bioavailability in Sprague-Dawley rat at 25 mg/kg administered via gavage measured up to 72 hrs by LC/MS analysis; assay type: ADME, organism-based; details: in vivo; procedure, shortened: as §1
[8] = Half life in Sprague-Dawley rat at 5 mg/kg, iv measured up to 72 hrs by LC/MS analysis; assay type: ADME, organism-based; details: in vivo; procedure, shortened: as §1
[9] = biological target: Epidermal growth factor receptor (Homo sapiens, UniProt P00533); assay: Inhibition of recombinant human wild type GST-tagged EGFR cytoplasmic domain (668 to 1210 residues) expressed in baculovirus using tyr4 peptide as substrate after 1 hr by FRET-based Z'-Lyte assay
Sequence of Epidermal growth factor receptor (P00533 whole entry, the tested form may be a part): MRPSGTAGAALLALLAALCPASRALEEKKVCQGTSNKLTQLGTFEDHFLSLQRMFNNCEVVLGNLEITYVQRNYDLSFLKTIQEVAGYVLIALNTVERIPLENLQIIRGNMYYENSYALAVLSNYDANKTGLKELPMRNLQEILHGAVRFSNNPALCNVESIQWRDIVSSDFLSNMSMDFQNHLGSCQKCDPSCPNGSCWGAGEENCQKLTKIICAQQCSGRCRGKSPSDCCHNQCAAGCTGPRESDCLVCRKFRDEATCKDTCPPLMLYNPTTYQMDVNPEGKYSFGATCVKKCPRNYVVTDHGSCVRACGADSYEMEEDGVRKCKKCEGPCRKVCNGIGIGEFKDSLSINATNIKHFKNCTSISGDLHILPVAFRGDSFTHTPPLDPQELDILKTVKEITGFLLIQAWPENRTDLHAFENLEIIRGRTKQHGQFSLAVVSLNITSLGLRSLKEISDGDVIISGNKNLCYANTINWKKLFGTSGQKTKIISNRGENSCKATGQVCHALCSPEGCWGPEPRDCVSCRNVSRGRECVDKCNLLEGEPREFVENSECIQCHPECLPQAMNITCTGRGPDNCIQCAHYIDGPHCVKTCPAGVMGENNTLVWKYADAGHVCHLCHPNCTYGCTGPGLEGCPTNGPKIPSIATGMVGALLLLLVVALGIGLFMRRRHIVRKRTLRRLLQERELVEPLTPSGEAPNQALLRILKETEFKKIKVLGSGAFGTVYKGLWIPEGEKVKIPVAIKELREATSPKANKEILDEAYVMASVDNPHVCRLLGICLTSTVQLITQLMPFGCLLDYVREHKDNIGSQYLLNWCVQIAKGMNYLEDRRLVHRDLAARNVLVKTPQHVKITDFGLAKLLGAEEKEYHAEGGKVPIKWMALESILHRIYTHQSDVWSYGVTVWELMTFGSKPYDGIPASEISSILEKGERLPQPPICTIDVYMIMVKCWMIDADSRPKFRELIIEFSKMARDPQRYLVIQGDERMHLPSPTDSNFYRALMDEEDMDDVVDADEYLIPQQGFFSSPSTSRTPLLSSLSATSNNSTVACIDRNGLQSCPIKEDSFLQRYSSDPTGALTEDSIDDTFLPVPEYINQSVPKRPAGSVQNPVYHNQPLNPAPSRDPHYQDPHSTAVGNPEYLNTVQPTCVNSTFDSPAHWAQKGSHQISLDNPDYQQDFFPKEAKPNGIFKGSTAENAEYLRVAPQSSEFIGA

Homo sapiens = species: Homo sapiens; assay: Selectivity ratio of IC50 for recombinant human wild type GST-tagged EGFR cytoplasmic domain (668 to 1210 residues) expressed in baculovirus to IC50 for recombinant human His-tagged CSF1R cytoplasmic domain (538 to 910 residues) expressed in baculovirus; procedure, shortened: as §2

CCC(=O)N1CC[C@H](N2C(=O)N(c3cc(OC)ccc3Cl)Cc3cnc(Nc4ccc(N5CCN(C)CC5)c(C)c4)nc32)C1
AUC(0-inf) [1]: 2770 ng·h/mL
CL(app) (Rattus norvegicus [2]): 30.7 mL/min/kg
AUC (Rattus norvegicus [3]): 5311 ng·h/mL
half-life [4]: 1.89 h
IC50 [5]: 2.1 nM
Cmax [6]: 988 ng/mL
bioavailability [7]: 38.6%
half-life [8]: 3.48 h

CCC(=O)N1CC[C@H](N2C(=O)N(c3cccc(OC)c3)Cc3cnc(Nc4ccc(N5CCN(C)CC5)c(C)c4)nc32)C1
IC50 [9]: 417 nM
Ratio IC50 (Homo sapiens): 92
IC50 [5]: 4.5 nM

CCC(=O)N1CC[C@H](N2C(=O)N(c3cc(OC)ccc3F)Cc3cnc(Nc4ccc(N5CCN(C)CC5)c(C)c4)nc32)C1
AUC(0-inf) [1]: 1900 ng·h/mL
CL(app) (Rattus norvegicus [2]): 44 mL/min/kg
AUC (Rattus norvegicus [3]): 1630 ng·h/mL
half-life [4]: 1.6 h
IC50 [9]: 362 nM
Ratio IC50 (Homo sapiens): 99 to 200
IC50 [5]: 2 nM
Cmax [6]: 396 ng/mL
bioavailability [7]: 17.1%
half-life [8]: 2.3 h

CCC(=O)N1CC[C@H](N2C(=O)N(c3cccc(OC)c3F)Cc3cnc(Nc4ccc(N5CCN(C)CC5)c(C)c4)nc32)C1
IC50 [9]: 421 nM
Ratio IC50 (Homo sapiens): 99 to 200
IC50 [5]: 4.5 nM

CCC(=O)N1CC[C@H](N2C(=O)N(c3cccc(OC)c3Cl)Cc3cnc(Nc4ccc(N5CCN(C)CC5)c(C)c4)nc32)C1
IC50 [9]: 413 nM
Ratio IC50 (Homo sapiens): 99 to 200
IC50 [5]: 4.4 nM

CCC(=O)N1CC[C@H](N2C(=O)N(c3cc(OC)ccc3F)Cc3cnc(Nc4ccc(N5CCCN(C)CC5)c(C)c4)nc32)C1
IC50 [9]: 209 nM
IC50 [5]: 4.9 nM

CCC(=O)N1CC[C@H](N2C(=O)N(c3cc(OC)ccc3F)Cc3cnc(Nc4ccc(N5CCCCC5)c(C)c4)nc32)C1
IC50 [9]: 467 nM
IC50 [5]: 41.2 nM

CCC(=O)N1CC[C@H](N2C(=O)N(c3cc(OC)ccc3F)Cc3cnc(Nc4ccc(N(C)CCN(C)C)c(C)c4)nc32)C1
IC50 [9]: 1300 nM
IC50 [5]: 10.3 nM

CCCN1CC[C@H](N2C(=O)N(c3ccccc3Cl)Cc3cnc(Nc4ccc(N5CCN(C)CC5)c(C)c4)nc32)C1
IC50 [9]: 52.8 nM
IC50 [5]: 181 nM

CCC(=O)N1CC[C@H](N2C(=O)N(c3cc(OC)ccc3F)Cc3cnc(Nc4ccc(N5C[C@H]6CN(C)C[C@H]6C5)c(C)c4)nc32)C1
IC50 [9]: 216 nM
IC50 [5]: 7 nM

CCC(=O)N1CC[C@H](N2C(=O)N(c3cc(OC)ccc3F)Cc3cnc(Nc4ccc(N5CC6(CCN(C)CC6)C5)c(C)c4)nc32)C1
IC50 [9]: 218 nM
IC50 [5]: 6.5 nM
